The results in this text go back to ChEMBL document CHEMBL1136894, “New antituberculotics originated from salicylanilides with promising in vitro activity against atypical mycobacterial strains” (Bioorg Med Chem, 2009).

The test system of series [1] is Mycobacterium tuberculosis. In words: Antimycobacterial activity against Mycobacterium tuberculosis CNCTC My 331/88 after 14 days. Format: functional. To be noted: CNCTC My 331/88, 336 h. The gist of the method: (§1)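 Broth dilution in Sula semisynthetic medium, compounds added as DMSO solutions at 250, 125, 62, 32, 16, 8, 4, 2 and 1. Strains came from the Czech National Collection of Type Cultures; the M. tuberculosis inoculum was diluted 10^-3. Cultures were incubated at 37 °C, and MIC was read after 7, 14 and 21 days.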

For series [2], the system named is Mycobacterium tuberculosis. The series can be described thus: Antimycobacterial activity against Mycobacterium tuberculosis CNCTC My 331/88 after 21 days. Format: functional. To be noted: CNCTC My 331/88, 504 h. The procedure, abridged:
as §1

The test system of series [3] is Mycobacterium avium. In words: Antimycobacterial activity against Mycobacterium avium CNCTC My 330/88 after 14 days. To be noted: CNCTC My 330/88, 336 h. Format: functional. The procedure, abridged: as §1
The subject of series [4] is Mycobacterium avium. The series can be described thus: Antimycobacterial activity against Mycobacterium avium CNCTC My 330/88 after 21 days. Format: functional. The conditions noted are these: CNCTC My 330/88, 504 h. The gist of the method:
as §1

In series [5] the test system is Mycobacterium kansasii. In words: Antimycobacterial activity against Mycobacterium kansasii CNCTC My 235/80 after 7 days. It is filed as functional. To be noted: CNCTC My 235/80, 168 h. The procedure, abridged: (§2)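 Compounds were added as DMSO solutions to Sula semisynthetic medium at 250, 125, 62, 32, 16, 8, 4, 2 and 1 µmol/L. Two M. kansasii strains were used: CNCTC My 235/80 and clinical isolate 6509/96, each with strain dilution 10^-4. Incubation was at 37 °C, and MIC was read at 7, 14 and 21 days.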

The subject of series [6] is Mycobacterium kansasii. In words: Antimycobacterial activity against Mycobacterium kansasii CNCTC My 235/80 after 14 days. It is filed as functional. To be noted: CNCTC My 235/80, 336 h. The procedure, abridged:
as §2

Series [7] concerns Mycobacterium kansasii. The series can be described thus: Antimycobacterial activity against Mycobacterium kansasii CNCTC My 235/80 after 21 days. It is filed as functional. To be noted: CNCTC My 235/80, 504 h. The procedure, abridged:
as §2

Series [8] has as its system Mycobacterium kansasii. In words: Antimycobacterial activity against Mycobacterium kansasii isolate 6509/96 after 7 days. Format: functional. To be noted: isolate 6509/96, 168 h. The procedure, abridged:
as §2

In series [9] the test system is Mycobacterium kansasii. The series can be described thus: Antimycobacterial activity against Mycobacterium kansasii isolate 6509/96 after 14 days. Format: functional. The conditions noted are these: isolate 6509/96, 336 h. The gist of the method: as §2
Series [10] relates to Mycobacterium kansasii. In words: Antimycobacterial activity against Mycobacterium kansasii isolate 6509/96 after 21 days. Format: functional. To be noted: isolate 6509/96, 504 h. The gist of the method:
as §2

The nature of series [11]: Lipophilicity, log K by HPLC. It is filed as physicochemical. The procedure, abridged: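 Capacity factors k were measured by RP-HPLC and log k was calculated from them.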
The subject of the next series is HCT-8. In words: Cytotoxicity against human HCT8 cells after 72 hrs by XTT assay. It is filed as functional, cell-based. The conditions noted are these: HCT-8, 72 h. The procedure, abridged:
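HCT-8 cells were grown in EMEM with 5% FBS at 37 °C under 5% CO2. They were harvested with trypsin, seeded at 2 × 10^5 cells/mL and left 24 h. Medium was then replaced with compound in DMSO. DMSO-only wells served as the viability control and 20% DMSO as the cytotoxic control. Reagent was added for 4 h and absorbance read at 450 nm. Triplicates; EC50 reported.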

A short description of series [12]: Selectivity index, ratio of EC50 for human HCT8 cells to MIC for Mycobacterium tuberculosis CNCTC My 331/88. Format: functional, HCT-8. The gist of the method: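 SI is EC50 in HCT-8 cells divided by the M. tuberculosis MIC. HCT-8 cells were grown in EMEM with 5% FBS at 37 °C under 5% CO₂, trypsinised and seeded at 2 × 10⁵ cells/mL. After 24 h the medium was replaced with compound in DMSO. Controls were DMSO alone and 20% DMSO. Absorbance was read at 450 nm 4 h after reagent addition, in triplicate.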

Series [13] can be described thus: Stability assessed as half life in phosphate buffer at pH 7.4 by UV-visible spectroscopy. Format: physicochemical. The procedure, abridged: (§3)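 Compound in methanolic solution (10 or 20 µL) was added to tempered 7 × 10^-2 M phosphate buffer (2 mL) at pH 7.4 or 5.5, 37 °C. The absorbance decrease at 224 nm was followed by UV/vis.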
Series [14] can be described thus: Stability assessed as half life in phosphate buffer at pH 5.5 by UV-visible spectroscopy. It is filed as physicochemical. The gist of the method: as §3

Converted amounts (≈) assume the structure as drawn.

In the case of `CC(C)[C@@H](NC(=O)OCc1ccccc1)C(=O)Oc1cc(Cl)ccc1C(=O)Nc1ccc(Cl)cc1`, the minimal inhibitory concentration (MIC) in series [1] is 4 µM (≈ 2.06 µg/mL); in series [2], 4 µM (≈ 2.06 µg/mL); in the series with Mycobacterium avium [3] it was 8 µM (≈ 4.12 µg/mL); with Mycobacterium avium [4], 16 µM (≈ 8.25 µg/mL); in the series with Mycobacterium kansasii [5], 4 µM (≈ 2.06 µg/mL); in the series with Mycobacterium kansasii [6], 8 µM (≈ 4.12 µg/mL). Also, the MIC is 8 µM (≈ 4.12 µg/mL) in the series with Mycobacterium kansasii [7], 4 µM (≈ 2.06 µg/mL) with Mycobacterium kansasii [8], 8 µM (≈ 4.12 µg/mL) in the series on Mycobacterium kansasii [9] and 8 µM (≈ 4.12 µg/mL) in the series on Mycobacterium kansasii [10]. Further, in series [11], the “log K” value worked out at 0.8816. Also, the EC50 in the series on HCT-8 stood at 107 µM. The Ratio in series [12] is 13.75. For the same compound, the half-life in series [13] is 20.4 min; in series [14] it was 20.3 min.

For `O=C(N[C@H](Cc1ccccc1)C(=O)Oc1ccc(Cl)cc1C(=O)Nc1ccc(Br)cc1)OCc1ccccc1`, the minimal inhibitory concentration (MIC) in series [1] was determined as 2 µM (≈ 1.22 µg/mL); in series [2] it was 4 µM (≈ 2.43 µg/mL); in the series with Mycobacterium avium [3], 8 µM (≈ 4.86 µg/mL); with Mycobacterium avium [4], 16 µM (≈ 9.73 µg/mL); in the series with Mycobacterium kansasii [5], 2 µM (≈ 1.22 µg/mL); against Mycobacterium kansasii [6], 4 µM (≈ 2.43 µg/mL). In addition, the MIC amounted to 4 µM (≈ 2.43 µg/mL) against Mycobacterium kansasii [7], 8 µM (≈ 4.86 µg/mL) against Mycobacterium kansasii [8], 8 µM (≈ 4.86 µg/mL) with Mycobacterium kansasii [9] and 8 µM (≈ 4.86 µg/mL) against Mycobacterium kansasii [10]. Further, the “log K” value in series [11] was found to be 1.1267. This compound displayed a 50% effective concentration (EC50) in the series on HCT-8 of 35.5 µM. Besides, in series [12], the Ratio was 10.61. In addition, the half-life in series [13] is 34.3 min; in [14], 32.5 min.

`CC(C)[C@@H](NC(=O)OCc1ccccc1)C(=O)Oc1ccc(Cl)cc1C(=O)Nc1ccc(Br)cc1`: the MIC was 2 µM (≈ 1.12 µg/mL) in [1]; 4 µM (≈ 2.24 µg/mL) in [2]; 16 µM (≈ 8.96 µg/mL) with Mycobacterium avium [3]; 16 µM (≈ 8.96 µg/mL) with Mycobacterium avium [4]; 4 µM (≈ 2.24 µg/mL) against Mycobacterium kansasii [5]; 8 µM (≈ 4.48 µg/mL) against Mycobacterium kansasii [6]. The minimal inhibitory concentration (MIC) in the series on Mycobacterium kansasii [7], in the series on Mycobacterium kansasii [8], against Mycobacterium kansasii [9] and against Mycobacterium kansasii [10] was 8 µM (≈ 4.48 µg/mL) each time. Further, the “log K” value in [11] was 0.9805. Also, in the series with HCT-8, a half-maximal effect (EC50) was put at 121 µM. The Ratio in series [12] stood at 33.35. In addition, the half-life is 15 min in [13] and 14.8 min in [14].

As for `CC(C)[C@H](NC(=O)OCc1ccccc1)C(=O)Oc1ccc(Cl)cc1C(=O)Nc1ccc(Br)cc1`, the MIC in series [1] was 4 µM (≈ 2.24 µg/mL); in [2], 4 µM (≈ 2.24 µg/mL); in the series on Mycobacterium avium [3], 8 µM (≈ 4.48 µg/mL); with Mycobacterium avium [4] it was 16 µM (≈ 8.96 µg/mL); in the series with Mycobacterium kansasii [5], 4 µM (≈ 2.24 µg/mL); against Mycobacterium kansasii [6], 8 µM (≈ 4.48 µg/mL). For the same compound, the minimum inhibitory concentration (MIC) against Mycobacterium kansasii [7], in the series on Mycobacterium kansasii [8], against Mycobacterium kansasii [9] and with Mycobacterium kansasii [10] was 8 µM (≈ 4.48 µg/mL) throughout. In addition, the “log K” value in series [11] turned out to be 0.9803. Further, the EC50 with HCT-8 is 122 µM. The Ratio in [12] was found to be 16.74. In addition, the half-life in [13] was 14.8 min; in [14], 14.3 min.

Consider `O=C(N[C@H](Cc1ccccc1)C(=O)Oc1cc(Cl)ccc1C(=O)Nc1ccc(Cl)cc1)OCc1ccccc1`, for which the MIC in series [1] is 4 µM (≈ 2.25 µg/mL); in series [2], 4 µM (≈ 2.25 µg/mL); against Mycobacterium avium [3] it was 8 µM (≈ 4.51 µg/mL); against Mycobacterium avium [4] it was 8 µM (≈ 4.51 µg/mL); against Mycobacterium kansasii [5], 4 µM (≈ 2.25 µg/mL); in the series with Mycobacterium kansasii [6], 8 µM (≈ 4.51 µg/mL). The MIC with Mycobacterium kansasii [7] was found to be 8 µM (≈ 4.51 µg/mL); with Mycobacterium kansasii [8], 4 µM (≈ 2.25 µg/mL); against Mycobacterium kansasii [9], 8 µM (≈ 4.51 µg/mL); against Mycobacterium kansasii [10] it was 8 µM (≈ 4.51 µg/mL). Also, the “log K” value in [11] is given as 1.0315. The same compound registered a concentration giving a half-maximal response (EC50) with HCT-8 of 104 µM. In [12], the Ratio was found to be 26.05. Besides, the values for the half-life in series [13] and in [14] were 22.1 min and 17.9 min, respectively.

As to `O=C(N[C@@H](Cc1ccccc1)C(=O)Oc1cc(Cl)ccc1C(=O)Nc1ccc(Cl)cc1)OCc1ccccc1`, the MIC in series [1] stood at 4 µM (≈ 2.25 µg/mL); in [2], 4 µM (≈ 2.25 µg/mL); in the series with Mycobacterium avium [3], 8 µM (≈ 4.51 µg/mL); against Mycobacterium avium [4], 8 µM (≈ 4.51 µg/mL); with Mycobacterium kansasii [5] it was 4 µM (≈ 2.25 µg/mL); against Mycobacterium kansasii [6], 8 µM (≈ 4.51 µg/mL). Besides, the MIC turned out to be 8 µM (≈ 4.51 µg/mL) with Mycobacterium kansasii [7], 4 µM (≈ 2.25 µg/mL) in the series on Mycobacterium kansasii [8], 8 µM (≈ 4.51 µg/mL) in the series with Mycobacterium kansasii [9] and 8 µM (≈ 4.51 µg/mL) in the series with Mycobacterium kansasii [10]. In series [11], the “log K” value amounted to 1.0304. Also, the EC50 with HCT-8 came to 82.9 µM. In addition, in series [12], the Ratio worked out at 20.73. Further, the half-life in series [13] was 25.3 min; in [14] it was 21.9 min.

For orientation: MIC means the lowest concentration that inhibits growth of the organism. Low readings indicate a more susceptible organism, high ones a less susceptible organism. One may read the EC50 as the concentration that produces a half-maximal response. As a reminder, the half-life is how long it takes for the measured level to halve.
